High-throughput results as filed in PubChem BioAssay.
Sampled rows, rich in hits. Any-hit rate of the full collection: about 29%.
Ecoli tolC – growth inhibitors of E. coli tolC mutant, primary screen, strain BW25113 ΔtolC::kan, 384-well. OD615. growth inhibition, % at 10 µM (by protocol). hit rate 2.2% among 65,000. AID 573, 2007;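 active = growth inhibition at or above a cutoff equal to the mean over every tested compound plus 3 SD, cut at about 60% in these data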;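 note: growth measured after 20 h incubation at 37 °C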
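signal = optical density read at 615 nm | test system = E. coli ΔtolC::kan strain BW25113 | timing = 20 h compound exposure of bacteria at 37 °C | buffer or medium = LB medium plus 50 µg/mL kanamycin | compound dosing = 10 µM final, single dose | evaluation = % inhibition of E. coli growth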
CYP2C19 activ – human CYP2C19 activators, primary screen, biochemical, luminescence | recombinant CYP2C19, luciferin-H EGE luminescence; active compounds read high; 0 = fully inhibited enzyme, 1 = untreated enzyme | activation factor at 5 µM | 96,000 tested, under 10 active | AID 1025, 2008;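 active = activation factor of at least 2 at 5 µM in the primary screen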;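 note: 0 = wells with 2.5 mM tranylcypromine and 1 = vehicle-only wells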
CYP2C9 inh – blockers of cytochrome P450 2C9 activity – biochemical, luminescence, ADME assay, primary screen | CYP2C9 Supersomes, luciferin-H conversion | inhibition, % at 5 µM | hit rate 20% among 96,000;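 active = blocking of liver enzyme CYP2C9 beyond about 50% at 5 µM, limit read from the data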
Target sequence (P11712 whole entry, looked up): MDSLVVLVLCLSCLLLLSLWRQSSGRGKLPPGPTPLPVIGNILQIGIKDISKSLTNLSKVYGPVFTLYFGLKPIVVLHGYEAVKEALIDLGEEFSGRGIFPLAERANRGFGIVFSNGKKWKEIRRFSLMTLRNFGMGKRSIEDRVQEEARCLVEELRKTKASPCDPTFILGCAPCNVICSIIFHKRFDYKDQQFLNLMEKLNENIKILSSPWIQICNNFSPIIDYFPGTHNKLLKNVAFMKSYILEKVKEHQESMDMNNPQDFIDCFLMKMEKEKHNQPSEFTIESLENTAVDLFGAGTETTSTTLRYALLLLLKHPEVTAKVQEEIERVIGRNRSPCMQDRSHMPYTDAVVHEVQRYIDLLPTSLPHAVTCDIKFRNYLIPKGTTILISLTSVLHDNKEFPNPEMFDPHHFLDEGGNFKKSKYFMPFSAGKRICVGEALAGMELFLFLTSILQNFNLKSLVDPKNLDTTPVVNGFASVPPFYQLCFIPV
CYP2C19 inh – blockers of cytochrome P450 2C19 activity – biochemical, luminescence, ADME assay, primary screen; P33261; CYP2C19 Supersomes, luciferin-H EGE luminescence, 30 min; inhibition, % at 5 µM; hit rate 21% among 96,000;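 active = CYP2C19 inhibition above a set limit at 5 µM in the primary screen, cut at about 50% in these data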;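 note: plate controls were negative control wells for no effect and 2.5 mM tranylcypromine positive control for full effect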
CYP2C9 act – human CYP2C9 activators, primary screen, biochemical, luminescence | Cytochrome P450 2C9 (Homo sapiens), P11712 | recombinant CYP2C9, luciferin-H conversion; active compounds read high; factor 1 = untreated enzyme, 0 = blocked | activation factor at 5 µM | AID 1024, 2008 | hit rate 1.4% among 96,000;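 active = activation factor of 2 or more for CYP2C9 at a 5 µM dose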;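 note: 0 = sulfaphenazole-blocked wells and 1 = vehicle-only wells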
Ecoli WT expand – growth inhibitors of wild-type E. coli, primary screen, strain BW25113, expanded library, OD600. OD600 absorbance. growth inhibition, % at 100 µM. hit rate 0.15% among 98,000;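 active = growth inhibition above about 50% at one test dose, limit read from the data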;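 note: growth measured after 20 h incubation at 37 °C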
* hit, by the source's call; x = no result given.

SMILES	Ecoli tolC	CYP2C19 activ	CYP2C9 inh	CYP2C19 inh	CYP2C9 act	Ecoli WT expand
COc1ccc(N(CC(=O)Nc2ccc(C)c(C)c2)S(=O)(=O)c2c(C)n[nH]c2C)cc1	19	0.2	72*	82*	0.3	3
O=C(Nc1nccs1)c1cn(-c2ccccc2)nc1-c1ccccc1	x	0.8	62*	21	0.4	-12
COc1ccc(C(c2nnnn2CCc2ccccc2)N2CCN(C3CCCC3)CC2)cc1OC (stereo not drawn)	-11	1.1	12	-8	0.9	-7
Cc1cccc(N2C(=O)CC(Sc3nc(C)cc(C)n3)C2=O)c1 (stereo not drawn)	x	0.6	15	40	0.8	-3
CC1CC(C)CN(Cc2nc3c(c(=O)n(C)c(=O)n3C)n2Cc2ccccc2Cl)C1 (stereo not drawn)	-4	x	x	x	x	x
O=C(CCc1ccccc1)Nc1cc(Cl)ccc1O	3	0	88*	99*	0.1	28
O=C(c1ccco1)N1CCN(S(=O)(=O)c2ccc3c(c2)OCCO3)CC1	10	0	-13	96*	1.1	7
CCCC(=O)Nc1c(-c2cccs2)c(=O)c2ccccc2n1C	x	0.9	43	8	0.6	-2
Cc1ccc(S(=O)(=O)NCC(c2cccnc2)N(C)C)cc1 (stereo not drawn)	-14	0.4	7	61*	0.9	4
Cc1cc(C)c2c(N)c(S(=O)(=O)c3ccccc3)sc2n1	-3	0.4	-196	56*	3*	0
Cc1noc(C)c1CSc1nnc(-c2c[nH]c3ccccc23)n1-c1ccc(Cl)cc1	-3	1.1	0	-7	1	-11
O=C(O)c1cccc(S(=O)(=O)Nc2ccccc2Cl)c1	-16	1	-13	1	1.1	6
COc1ccc(S(=O)(=O)NCCc2ccc(F)cc2)cc1	13	0	38	100*	0.6	6
CCN=C1SC(C(=O)Nc2ccc(Cl)c(Cl)c2)CC(=O)N1CC (stereo not drawn)	5	0.6	16	42	0.8	-4
Cc1ccc(C(=O)Nc2c(-c3cccs3)c(=O)c3ccccc3n2C)cc1	x	0.8	98*	18	0	-9
CCCCCn1c(N2CCN(Cc3ccccc3)CC2)nc2c1c(=O)[nH]c(=O)n2C	29	0.4	43	61*	0.6	-1
CCOC(=O)c1c(C(C)(C)C)oc2ccc(OCC#N)cc12	54	0.8	57*	20	0.4	11
NC(=O)C1CCN(C(=O)CN2CCN(c3cccc(C(F)(F)F)c3)CC2)CC1	-25	1.1	0	-6	1	2
CC(=C/c1ccco1)/C=N/N1CCN(c2ccccc2)CC1	x	0.4	18	55*	0.8	4
COc1ccc(CC(=O)NCc2ccc3c(c2)OCO3)cc1	x	0	69*	97*	0.3	6
Nc1nc(SCC(=O)NC2CCCCCC2)[nH]c(=O)c1-c1ccccc1	x	1	-24	2	1.2	-6
CCOc1ccc2nc(C)cc(Nc3ccc4c(c3)OCCO4)c2c1	x	0.7	12	34	0.9	5
O=C(NCc1ccncc1)Nc1ccccc1Cl	-12	0.1	81*	89*	0.2	-10
CN1CCc2c(c3c(n2C)CCN(C)[C@H]3c2ccccc2F)[C@@H]1c1ccccc1F	x	0.9	27	6	0.7	-3
COc1ccc(C)cc1S(=O)(=O)Nc1cccc(Cl)c1	5	0.6	48	39	0.5	-6
SMILES	Ecoli tolC	CYP2C19 activ	CYP2C9 inh	CYP2C19 inh	CYP2C9 act	Ecoli WT expand
CCN(CC(=O)NC1CCS(=O)(=O)C1)c1nc(-c2ccccc2)nc2ccccc12 (stereo not drawn)	-26	0.8	9	15	0.9	2
Fc1ccccc1C(c1nnnn1Cc1ccc2c(c1)OCO2)N1CCN(Cc2ccco2)CC1 (stereo not drawn)	17	0.8	-20	23	1.2	6
Cc1ccc(C)c(N2CCN(C(=O)C3CCCN(S(=O)(=O)c4c(C)[nH]c(=O)[nH]c4=O)C3)CC2)c1 (stereo not drawn)	-1	0.6	33	44	0.7	0
COc1ccc(C(=O)OCC(=O)Nc2ccc(OC(F)F)cc2)c(OC)c1	x	0.7	17	28	0.8	-7
C=CCn1c(SCC(=O)N2CCc3ccccc3C2)nc2ccccc2c1=O	x	0.3	95*	74*	0.1	-18
O=C(CSc1nc2c(c(=O)n1-c1ccccc1)SCC2)N1CCOCC1	-20	1	3	-2	1	7
Cc1ccc(-c2nc3cccnc3s2)cc1NC(=O)c1ccco1	-5	x	x	x	x	x
C#CCOC(=O)c1ccccc1C(=O)n1nnc2ccccc21	-4	0.1	66*	88*	0.3	6
CCOC(=O)c1ccc(CC(=O)c2ccc(O)cc2O)o1	x	0.5	41	47	0.6	11
CCN(CC)c1ccc(C2C3CCCCC3(O)CCN2CC(=O)N2CCCCC2)cc1 (stereo not drawn)	12	0.9	-10	5	1.1	7
CCOC(=O)CCN(Cc1sccc1C)S(=O)(=O)c1ccc(F)cc1	x	0.1	66*	85*	0.3	-12
Cc1ccccc1CSCC(=O)c1c(N)n(C)c(=O)n(C)c1=O	-14	0	58*	99*	0.4	-3
CCOc1ccc(N2C(=O)CC(NCc3ccc(F)cc3)C2=O)cc1 (stereo not drawn)	-1	0.8	15	16	0.9	9
Cc1nnc(SCc2nnc(-c3ccccc3Br)o2)n1-c1ccccc1	5	0.2	-96	82*	2*	2
CSc1ccc(CNc2cccc3ccccc23)cc1	x	0	13	98*	0.9	2
CCN(CC)S(=O)(=O)c1ccc(O)c(C(=O)OCC(=O)N(C)Cc2ccccc2)c1	10	0.7	75*	31	0.2	5
CCOC(=O)CSc1nc2ccccc2c(=O)n1C	0	x	x	x	x	-7
COc1ccc(S(=O)(=O)Nc2ccccn2)c(C)c1C	-10	0.8	-87	17	1.9	-4
O=C(c1c(F)cccc1F)N(Cc1ccccn1)C1CC1	x	1	-7	4	1.1	2
CC1(C)NC(=O)N(CCOc2cccc(Cl)c2Cl)C1=O	9	0.1	32	87*	0.7	9
CC(=O)c1c(C)[nH]c(C(=O)CSc2nc3ccc(C)cc3[nH]2)c1C	x	0.1	94*	90*	0.1	-9
COc1cccc(-n2c(SCC(N)=O)nnc2-c2ccncc2)c1	-17	0.7	-4	26	1	6
O=C(CSc1nnc(-c2cccs2)n1Cc1ccccc1)NCc1ccc2c(c1)OCO2	x	0.5	79*	53*	0.2	-10
CC12C(=O)N(c3cccc4cccnc34)C(=O)C1C1C=CC2C1 (stereo not drawn)	-2	1	-6	-2	1.1	1
Cc1ccc(S(=O)(=O)N/N=C\c2ccc(C)o2)cc1	x	0.9	20	6	0.8	2
